Shown are actives, neighbours in structure and some others; about 2.1% of the full set was active somewhere.
HTR2A ag: mouse Htr2a agonists via beta-arrestin recruitment, primary screen, cell-based, luminescence | actives 0.66% (n = 360,000) | CHO-K1 mHTR2A beta-arrestin complementation; percent of 30 µM serotonin response | activation, % at 7.6 µM | 5-hydroxytryptamine receptor 2A (Mus musculus), P35363;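 active = activation above a run cutoff, the mean activation of all tested compounds plus 3 SD, cut at about 14% in these data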;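 also: 0% = plate median of compound wells and 100% = 30 µM serotonin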
CCR6 antagonist: CCR6 receptor antagonists, primary screen, cell-based, CHO-K1, luminescence, beta-arrestin, uHTS; CHO-K1 CCR6 PathHunter beta-arrestin, CCL20-stimulated; inhibition, % at 20 µM; actives 0.49% (n = 340,000); AID 493098, 2011;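 active = compounds whose inhibition of the agonist-driven luminescence signal at 20 µM reaches about 50%, limit read from the data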;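 also: cells stimulated with CCL20 at 14 nM final; plate controls were DMSO with CCL20 for no effect and DMSO without agonist for full effect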
CXCR6 block: CXCR6 receptor inhibitors, primary screen, cell-based, beta-arrestin, luminescence, CHO-K1 PathHunter, 1536-well | C-X-C chemokine receptor type 6 (Homo sapiens), O00574 | inhibition, % at 20 µM | actives 0.36% (n = 360,000) | AID 602244, 2012; in the data active = inhibition above about 34%, passing the limit was not always enough;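 also: antagonist mode with CXCL16 agonist at 10 nM final; 0% = 10 nM CXCL16 with DMSO and 100% = unstimulated wells without agonist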
APJ antagonist: antagonists of human apelin receptor APJ, primary screen, CHO-K1 cells, beta-arrestin complementation, luminescence. actives 0.32% (n = 330,000). inhibition, % at 20 µM. P35414;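 active = inhibition above about 40% at 20 µM, limit read from the data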;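 also: cells challenged with 10 nM apelin-13 agonist together with compound; plate controls were apelin-13 plus DMSO wells for no effect and DMSO wells lacking apelin-13 for full effect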
APJ agonist: agonists of human apelin receptor APJ, primary screen, CHO-K1 cells, PathHunter beta-arrestin, luminescence; activation, % at 20 µM; actives 0.11% (n = 330,000); AID 2520, 2010; 0% DMSO wells, 100% apelin; P35414;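 active = activation more than six SD over the plate average, tested at 20 µM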;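 also: 0% = DMSO alone and 100% = apelin-13 at 10 nM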
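system = engineered CHO-K1 APJ arrestin reporter cells | input = 1000 cells per well | timing = overnight seeding, 90 min compound at 25 °C, 1 h detection | measured by = enzyme-fragment complementation luminescence | read-out = beta-arrestin recruitment to APJ as agonist activity, luminescent signal | control set = negative DMSO alone, positive Apelin-13 at 10 nM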
EBI2 antag: EBI2 receptor antagonists, beta-arrestin recruitment, primary screen, cell-based, luminescence, 7a,25-OHC stimulation, uHTS; G-protein coupled receptor 183 (Homo sapiens), P32249; inhibition, % at 5 µM; actives 0.81% (n = 360,000); 7a,25-OHC stimulated; in the data active = inhibition above about 38%;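 also: enzyme fragment complementation signal reports receptor beta-arrestin coupling in cells; 0% = agonist plus DMSO wells and 100% = wells without agonist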
Target sequence (P32249 whole entry, looked up, the tested form may be a part): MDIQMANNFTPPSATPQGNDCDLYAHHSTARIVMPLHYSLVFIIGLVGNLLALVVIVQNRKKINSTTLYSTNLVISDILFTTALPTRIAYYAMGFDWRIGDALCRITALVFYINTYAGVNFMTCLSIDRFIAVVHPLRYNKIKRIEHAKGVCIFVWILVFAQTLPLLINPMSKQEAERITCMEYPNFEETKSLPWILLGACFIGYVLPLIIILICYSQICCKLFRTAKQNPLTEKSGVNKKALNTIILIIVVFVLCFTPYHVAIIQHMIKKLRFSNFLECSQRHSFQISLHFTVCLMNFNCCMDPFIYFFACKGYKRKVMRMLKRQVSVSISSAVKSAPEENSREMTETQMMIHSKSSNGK
EBI2 antag conf: EBI2 antagonist hit retest, beta-arrestin, confirmation, cell-based, single concentration, luminescence, 7a,25-OHC stimulation. shares compounds with EBI2 antag. 7a,25-OHC antagonism. inhibition, % at 5 µM. actives 29% (n = 2,400). AID 651997, 2013;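 active = inhibition of at least 50%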
EBI2 ag: EBI2 agonist activity of antagonist hits, confirmation, counter-screen for EBI2 antagonist project, cell-based, single concentration, agonist mode, luminescence; shares compounds with EBI2 antag; EBI2-expressing cells, 60 min; 0% vehicle, 100% 7α,25-dihydroxycholesterol control; activation, % at 5 µM; 2,400 tested, under 10 active;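 active = activation of at least 50%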
bGal cs: E. coli beta-galactosidase enzyme inhibition, confirmation, counter-screen for EBI2 antagonist project, biochemical, luminescence, single concentration; actives 1% (n = 2,400); AID 652176, 2013; purified beta-galactosidase, luminescent Galacton Star, 15 min; shares compounds with EBI2 antag; inhibition, % at 5 µM;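 active = replicate-average signal at least 3 plate SD below neutral wells, shown as high inhibition, flagging enzyme-inhibiting false positives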;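 also: 0% = DMSO wells with enzyme and 100% = wells lacking enzyme; higher means stronger loss of beta-gal luminescence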
Starred values were filed as active, the others as inactive.

`O=C(c1ccc2c(c1)OCO2)N1CCN(S(=O)(=O)c2ccc(Br)cc2Cl)CC1` gave HTR2A ag -6, CCR6 antagonist 8, CXCR6 block 2, APJ antagonist -5, APJ agonist 0, EBI2 antag 52*, EBI2 antag conf 24, EBI2 ag -2 and bGal cs -7.
For O=C1CC2(CCN(C(=O)COc3ccccc3)CC2)Oc2ccccc21 the results were HTR2A ag -2, CCR6 antagonist 3, CXCR6 block -2, APJ antagonist 8, APJ agonist 0, EBI2 antag 46*, EBI2 antag conf 20, EBI2 ag 2 and bGal cs 4.
Cc1ccnc(NC(=O)c2cnc(Cl)c(Cl)c2)c1 was read as HTR2A ag 3, CCR6 antagonist 0, CXCR6 block -3, APJ antagonist 12, APJ agonist 2 and EBI2 antag -18.
For COc1cc(-c2ccc3c(=O)c4ccccc4sc3c2)cc(OC)c1OC the results were HTR2A ag -4, CCR6 antagonist -8, CXCR6 block -6, APJ antagonist 1, APJ agonist -2, EBI2 antag 44*, EBI2 antag conf 27, EBI2 ag -1 and bGal cs -10.
`O=C(/C=C/c1ccccc1)N1CCN(c2ccc([N+](=O)[O-])c(N3CCOCC3)c2)CC1` gave HTR2A ag -5, CCR6 antagonist 15, CXCR6 block -4, APJ antagonist 18, APJ agonist 4, EBI2 antag 78*, EBI2 antag conf 58*, EBI2 ag -2 and bGal cs -7.
Screening COCCn1c(SCC(=O)NCc2ccc(OC)c(OC)c2)nc2ccccc21 returned HTR2A ag 0, CCR6 antagonist 8, CXCR6 block -5, APJ antagonist -8, APJ agonist 0 and EBI2 antag -12.
For Cc1cccc(/C=C/C(=O)c2ccc(N3CCOCC3)cc2)c1 the results were APJ antagonist 12 and APJ agonist -3.
`COc1ccc(CCNC(=S)N2CCN(S(=O)(=O)c3ccc(C)cc3)CC2)cc1` gave HTR2A ag -4, CCR6 antagonist 16, CXCR6 block 1, APJ antagonist 14, APJ agonist 7, EBI2 antag 52*, EBI2 antag conf 43, EBI2 ag 1 and bGal cs 0.
`Cc1ccc(/C=C/C(=O)NCc2cccs2)cc1` gave HTR2A ag 1, CCR6 antagonist 12, CXCR6 block -4, APJ antagonist -2, APJ agonist 2, EBI2 antag 53*, EBI2 antag conf 44, EBI2 ag 2 and bGal cs 1.
Cc1ccccc1Cn1c(=O)n(-c2ccccc2)c(=O)c2ccc(C(=O)NCc3ccco3)cc21 was read as HTR2A ag -6, CXCR6 block 6, APJ antagonist 6, APJ agonist -6 and EBI2 antag 0.
For COc1ccc(N2CCN(C(CNC(=O)C(=O)NCCc3c[nH]c4ccccc34)c3ccco3)CC2)cc1 (stereo unspecified) the results were HTR2A ag -2, CCR6 antagonist 1, CXCR6 block 10, APJ antagonist 1, APJ agonist 0, EBI2 antag 49*, EBI2 antag conf 45, EBI2 ag -1 and bGal cs -22.
For O=C(c1ccc2ccccc2c1)N1CCN(c2ccc(O)cc2)CC1 the results were HTR2A ag -4, CCR6 antagonist 8, CXCR6 block 5, APJ antagonist -15, APJ agonist 0, EBI2 antag 57*, EBI2 antag conf 26, EBI2 ag -1 and bGal cs -11.
`COc1ccc(CC(=O)NCC(=O)N/N=C/c2sccc2C)cc1` gave HTR2A ag 4, CCR6 antagonist 18, CXCR6 block 3, APJ antagonist 10, APJ agonist -1 and EBI2 antag 10.
CC1CCCC(NC(=O)Cn2c(Cl)nc3c2c(=O)n(C)c(=O)n3C)C1C (stereo unspecified) was read as HTR2A ag 1, CCR6 antagonist 1, CXCR6 block -5, APJ antagonist 5, APJ agonist -4 and EBI2 antag 0.
`C/C(=N\NC(N)=O)c1c(F)cccc1F` gave HTR2A ag 1, CCR6 antagonist 1, CXCR6 block -2, APJ antagonist -35, APJ agonist 1 and EBI2 antag -8.
Screening COc1ccc(C(=O)Nc2ccc3ccccc3c2)cc1 returned HTR2A ag -5, CCR6 antagonist 15, CXCR6 block -5, APJ antagonist 1, APJ agonist 3, EBI2 antag 55*, EBI2 antag conf 38, EBI2 ag 0 and bGal cs -6.
Screening Cc1cccn2cc(CCNS(=O)(=O)c3cccs3)nc12 returned HTR2A ag 0, CCR6 antagonist 5, CXCR6 block 2, APJ antagonist -3, APJ agonist -6 and EBI2 antag -5.
O=S(=O)(c1ccc(F)c(F)c1)N1CCCCCCC1 was read as HTR2A ag -5, CXCR6 block 2 and EBI2 antag -5.
`O=C(Nc1cccc(S(=O)(=O)N2CCOCC2)c1)c1cc(S(=O)(=O)N2CCOCC2)c(Cl)cc1Cl` gave HTR2A ag 13, CCR6 antagonist -10, CXCR6 block 0 and EBI2 antag -21.
For O=C1CC(Nc2ccc3ccccc3c2)C(=O)N1Cc1ccccc1 (stereo unspecified) the results were HTR2A ag -5, CCR6 antagonist 1, CXCR6 block -7, APJ antagonist -12, APJ agonist 2, EBI2 antag 63*, EBI2 antag conf 24, EBI2 ag 0 and bGal cs 5.

Bioassay records (PubChem)
